Test results from ChEMBL document CHEMBL1122141, “Potential radiosensitizing agents. 4. 2-Nitroimidazole nucleosides” (J Med Chem, 1982).

Assays:
[1] = Partition coefficient of the compound; type: ADME; settings: octanol/water
V79 [2] = assay: In vitro radiosensitizing activity against V-79 hypoxic cells was determined in the presence of the sensitizer under nitrogen at a concentration of 0.5 mM; type: functional, Cricetulus griseus
How it was run: (§1)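 Asynchronous monolayer V-79 Chinese hamster cells from exponential cultures, plated in dishes and made hypoxic by purging sealed containers with 95% nitrogen/5% CO2. Drug exposure was 1 h at 37 °C under hypoxia, followed by cobalt-60 irradiation (~240 rad/min, 400–2700 rad). Colonies were grown 6 days at 37 °C, then fixed in ethanol, stained with methylene blue and counted. SER = D0 of hypoxic controls / D0 of drug-treated hypoxic cells.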

V79 [3] = assay: In vitro radiosensitizing activity against V-79 hypoxic cells was determined in the presence of the sensitizer under nitrogen at a concentration of 0.25 mM; type: functional, Cricetulus griseus; how it was run: as §1
V79 [4] = assay: In vitro radiosensitizing activity against V-79 hypoxic cells was determined in the presence of the sensitizer under nitrogen at a concentration of 1.0 mM; type: functional, Cricetulus griseus; how it was run: as §1
V79 [5] = assay: In vitro radiosensitizing activity against V-79 hypoxic cells was determined in the presence of the sensitizer under nitrogen at a concentration of 0.05 mM; type: functional, Cricetulus griseus; how it was run: as §1
V79 [6] = assay: In vitro radiosensitizing activity against V-79 Hypoxic cells was determined in the presence of the sensitizer under nitrogen at a concentration of 0.1 mM; type: functional, Cricetulus griseus; how it was run: as §1

Row | Partition coefficient [1] | Structure (SMILES) | SER (V79 [2]) | SER (V79 [3]) | SER (V79 [4]) | SER (V79 [5]) | SER (V79 [4]; in the assay text read “0.01 mM” for “1.0 mM”) | SER (V79 [6])
1 | 0.04 | O=[N+]([O-])c1nccn1C1OC(CO)C(O)C(O)C1O (stereo not drawn) | – | – | 1 | – | – | –
2 | 4.22 | CC(=O)OCC1SC(n2ccnc2[N+](=O)[O-])C(OC(C)=O)C(OC(C)=O)C1OC(C)=O (stereo not drawn) | – | – | – | 1.1 | – | –
3 | 0.22 | O=[N+]([O-])c1nccn1C1SC(CO)C(O)C(O)C1O (stereo not drawn) | 1.4 | 1.2 | 1.7 | – | – | –
4 | 3.31 | CC(=O)OCC1OC(n2ccnc2[N+](=O)[O-])C(OC(C)=O)C(OC(C)=O)C1OC(C)=O (stereo not drawn) | – | – | – | – | – | 1.2

More lines, now with the values behind:

Row | Structure (SMILES) | Partition coefficient [1] | SER (V79 [2]) | SER (V79 [3]) | SER (V79 [4]) | SER (V79 [5]) | SER (V79 [4]; in the assay text read “0.01 mM” for “1.0 mM”) | SER (V79 [6])
5 | O=[N+]([O-])c1nccn1C1O[C@H](CO)[C@@H](O)[C@H]1O (stereo partly drawn) | 0.07 | 1.4 | – | – | – | – | –
6 | COC(=O)C1(n2ccnc2[N+](=O)[O-])CC(OC(C)=O)C(NC(C)=O)C(C(OC(C)=O)C(COC(C)=O)OC(C)=O)O1 (stereo not drawn) | 2.56 | 1.4 | 1.2 | 1.6 | – | – | –
7 | O=C(OC[C@H]1O[C@@H](n2ccnc2[N+](=O)[O-])[C@H](OC(=O)c2ccccc2)[C@@H]1OC(=O)c1ccccc1)c1ccccc1 | 15.66 | – | – | – | – | 1 | –
